Assay results taken from ChEMBL document CHEMBL4364314, “Design, synthesis and biological evaluation of 6-deoxy O-spiroketal C-arylglucosides as novel renal sodium-dependent glucose cotransporter 2 (SGLT2) inhibitors for the treatment of type 2 diabetes” (Eur J Med Chem, 2019).
pIC50: −log10 of the molar value.

Tests used:
[1] = biological target: T1, Sodium/glucose cotransporter 2 (Homo sapiens, UniProt P31639); assay: Inhibition of human full length SGLT2 expressed in NIH3T3 cells measured after 1 hr in presence of [14C]-methyl-alpha -D-glucopyranoside by scintillation counter method; format: cell-based
T1 sequence (P31639 whole entry): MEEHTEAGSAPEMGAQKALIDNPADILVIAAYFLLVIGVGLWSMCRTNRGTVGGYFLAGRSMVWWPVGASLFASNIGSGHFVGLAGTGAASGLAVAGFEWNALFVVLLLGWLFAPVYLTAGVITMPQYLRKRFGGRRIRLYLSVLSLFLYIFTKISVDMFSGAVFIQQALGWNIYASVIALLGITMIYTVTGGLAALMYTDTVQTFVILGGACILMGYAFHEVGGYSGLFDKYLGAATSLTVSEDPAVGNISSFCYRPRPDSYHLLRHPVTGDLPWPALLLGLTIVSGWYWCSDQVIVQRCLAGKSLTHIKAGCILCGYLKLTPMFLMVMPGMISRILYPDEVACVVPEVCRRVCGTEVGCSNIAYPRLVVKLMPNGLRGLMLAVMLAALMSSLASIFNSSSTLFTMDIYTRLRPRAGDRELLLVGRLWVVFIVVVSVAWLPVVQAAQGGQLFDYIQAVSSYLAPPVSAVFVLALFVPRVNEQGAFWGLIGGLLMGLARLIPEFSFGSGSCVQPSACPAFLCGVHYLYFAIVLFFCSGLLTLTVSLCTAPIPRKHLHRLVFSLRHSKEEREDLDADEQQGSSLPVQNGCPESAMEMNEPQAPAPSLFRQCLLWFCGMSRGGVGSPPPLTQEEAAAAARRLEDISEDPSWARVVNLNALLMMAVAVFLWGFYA
How it was run: (§1)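 Stable NIH3T3 lines from retroviral transduction of full-length hSGLT1 or hSGLT2 (pBABE-puro, 8 µg/mL polybrene, puromycin 2 µg/mL selection for 2 weeks). Cells plated 2 days ahead, 2 mmol/L sodium butyrate added day 2. Read by scintillation counting. Compound-free buffer served as negative control, sodium-free N-methyl-glucamine buffer as blank.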

[2] = biological target: T2, Sodium/glucose cotransporter 1 (Homo sapiens, UniProt P13866); assay: Inhibition of human full length SGLT1 expressed in NIH3T3 cells measured after 1 hr in presence of [14C]-methyl-alpha -D-glucopyranoside by scintillation counter method; format: cell-based; how it was run: as §1
T2 sequence (P13866 whole entry): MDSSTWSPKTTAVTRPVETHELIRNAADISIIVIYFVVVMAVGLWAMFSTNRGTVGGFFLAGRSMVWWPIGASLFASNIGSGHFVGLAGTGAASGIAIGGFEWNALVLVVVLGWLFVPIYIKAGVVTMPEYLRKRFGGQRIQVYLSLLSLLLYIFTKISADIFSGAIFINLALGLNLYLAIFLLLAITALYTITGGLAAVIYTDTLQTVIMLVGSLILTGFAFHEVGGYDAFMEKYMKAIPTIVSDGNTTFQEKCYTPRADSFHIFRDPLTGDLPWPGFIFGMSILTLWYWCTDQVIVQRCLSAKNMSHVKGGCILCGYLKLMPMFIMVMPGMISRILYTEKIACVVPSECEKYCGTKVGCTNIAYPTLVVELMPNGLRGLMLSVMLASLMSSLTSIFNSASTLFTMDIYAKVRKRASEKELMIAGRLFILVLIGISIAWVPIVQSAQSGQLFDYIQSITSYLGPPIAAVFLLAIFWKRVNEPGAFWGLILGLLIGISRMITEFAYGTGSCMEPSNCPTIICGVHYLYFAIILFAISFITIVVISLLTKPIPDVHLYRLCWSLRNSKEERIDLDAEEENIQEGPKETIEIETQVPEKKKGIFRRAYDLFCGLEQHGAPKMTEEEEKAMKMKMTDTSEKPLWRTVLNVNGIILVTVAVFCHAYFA

Homo sapiens = organism: Homo sapiens; assay: Selectivity ratio of IC50 for human full length SGLT1 to IC50 for human full length SGLT2
How it was run: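 Ratio of IC50 at hSGLT1 to IC50 at hSGLT2, both from the [14C]methyl-α-D-glucopyranoside uptake assay in stably transfected NIH3T3 cells.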

Rattus norvegicus [3] = assay: Effect on urinary volume in Sprague-Dawley rat at 1 mg/kg, po administered as single dose measured after 24 hrs (reference value: 24.17 +/- 7.11 mL); format: ADME, organism-based; conditions: in vivo
Mus musculus [4] = assay: Effect on urine glucose excretion in C57BL/6J mouse at 1 mg/kg, po administered as single dose measured after 24 hrs assessed per 100 grams (reference value: 0.84 +/- 0.40 mg ); format: functional
Rattus norvegicus [5] = assay: Effect on urine glucose excretion in Sprague-Dawley rat 1 mg/kg, po administered as single dose measured after 24 hrs assessed per 100 grams (reference value: 0.51 +/- 0.40 mg); format: functional
Mus musculus [6] = assay: Effect on urine glucose concentration in C57BL/6J mouse at 1 mg/kg, po administered as single dose measured after 24 hrs by glucose oxidase method (reference value: 0.74 +/- 0.14 mmol/L); format: functional
Mus musculus [7] = assay: Effect on urinary volume in C57BL/6J mouse at 1 mg/kg, po administered as single dose measured after 24 hrs (reference value: 1.24 +/- 0.45 mL); format: ADME, organism-based; conditions: in vivo
Rattus norvegicus [8] = assay: Effect on urine glucose concentration in Sprague-Dawley rat at 1 mg/kg, po administered as single dose measured after 24 hrs by glucose oxidase method (reference value: 0.28 +/- 0.16 mmol/L); format: functional
[9] = biological target: T3, Sodium/glucose cotransporter 2 (Homo sapiens) (UniProt P31639); assay: Binding affinity to human SGLT2 assessed as dissociation half-life
T3 sequence (whole entry): T1 sequence (P31639 whole entry)

Compound | pIC50 [1] | pIC50 [2] | Ratio IC50 (Homo sapiens) | also measured
COc1ccc(Cc2ccc3c(c2)[C@]2(OC3)O[C@H](C)[C@@H](O)[C@H](O)[C@H]2O)cc1 | < 7.00 | – | – | –
CCOCCc1ccc(Cc2cc3c(cc2Cl)CO[C@]32O[C@H](C)[C@@H](O)[C@H](O)[C@H]2O)s1 | 7.17 | 5.32 | 71 | –
C[C@H]1O[C@]2(OCc3cc(Cl)c(Cc4ccc(-c5ccc(F)cc5)s4)cc32)[C@H](O)[C@@H](O)[C@@H]1O | < 7.00 | – | – | –
CCCc1ccc(Cc2ccc3c(c2)[C@]2(OC3)O[C@H](C)[C@@H](O)[C@H](O)[C@H]2O)cc1 | < 7.00 | – | – | –
COC(=O)Cc1ccc(Cc2cc3c(cc2Cl)CO[C@]32O[C@H](C)[C@@H](O)[C@H](O)[C@H]2O)s1 | 7.37 | 5.19 | 151 | –
C[C@H]1O[C@]2(OCc3ccc(Cc4ccc5ccccc5c4)cc32)[C@H](O)[C@@H](O)[C@@H]1O | < 7.00 | – | – | –
CCc1ccc(Cc2ccc3c(c2)[C@]2(OC3)O[C@H](CO)[C@@H](O)[C@H](O)[C@H]2O)cc1.O [TOFOGLIFLOZIN] | – | – | – | Activity (Rattus norvegicus [3]): 26.5 mL; Activity (Mus musculus [4]): 48.85 mg; Activity (Rattus norvegicus [5]): 73.68 mg; Activity (Mus musculus [6]): 56.27 mmol/L; Activity (Mus musculus [7]): 1.3 mL; Activity (Rattus norvegicus [8]): 43.67 mmol/L
CCc1ccc(Cc2ccc3c(c2)[C@]2(OC3)O[C@H](C)[C@@H](O)[C@H](O)[C@H]2O)cc1 | – | – | 351 | –
C[C@H]1O[C@]2(OCc3cc(Cl)c(Cc4cc5ccccc5s4)cc32)[C@H](O)[C@@H](O)[C@@H]1O | – | 5.70 | 81 | –
CCc1ccc(Cc2cc3c(cc2Cl)CO[C@]32O[C@H](C)[C@@H](O)[C@H](O)[C@H]2O)cc1 | – | 6.40 | 13 | –
C[C@H]1O[C@]2(OCc3cc(Cl)c(Cc4ccc(C=O)s4)cc32)[C@H](O)[C@@H](O)[C@@H]1O | 7.29 | 5.44 | 70 | –
CCc1ccc(Cc2cc3c(cc2F)CO[C@]32O[C@H](C)[C@@H](O)[C@H](O)[C@H]2O)s1 | 7.58 | – | 988 | –
CCOc1ccc(Cc2cc([C@@H]3S[C@H](CO)[C@@H](O)[C@H](O)[C@H]3O)c(OC)cc2C)cc1 | – | – | – | T1/2 [9]: 7 h
COC(=O)c1ccc(Cc2cc3c(cc2Cl)CO[C@]32O[C@H](C)[C@@H](O)[C@H](O)[C@H]2O)s1 | 7.29 | 5.52 | 58 | –
OC[C@H]1O[C@@H](c2ccc(Cl)c(Cc3ccc(O[C@H]4CCOC4)cc3)c2)[C@H](O)[C@@H](O)[C@@H]1O | – | – | – | T1/2 [9]: 1 h
COCCc1ccc(Cc2cc3c(cc2Cl)CO[C@]32O[C@H](C)[C@@H](O)[C@H](O)[C@H]2O)s1 | 7.16 | 5.33 | 68 | –
CCCOCCc1ccc(Cc2cc3c(cc2Cl)CO[C@]32O[C@H](C)[C@@H](O)[C@H](O)[C@H]2O)s1 | 7.37 | 5.30 | 117 | –
C[C@H]1O[C@]2(OCc3cc(Cl)c(Cc4ccc(CO)s4)cc32)[C@H](O)[C@@H](O)[C@@H]1O | 7.33 | 5.66 | 47 | –
C[C@H]1O[C@]2(OCc3ccc(Cc4cc5ccccc5o4)cc32)[C@H](O)[C@@H](O)[C@@H]1O | < 7.00 | – | – | –
CCOc1ccc(Cc2cc3c(cc2Cl)CO[C@]32O[C@H](C)[C@@H](O)[C@H](O)[C@H]2O)cc1 | 8.06 | 6.30 | 60 | –
CCOc1ccc(Cc2ccc3c(c2)[C@]2(OC3)O[C@H](C)[C@@H](O)[C@H](O)[C@H]2O)cc1 | < 7.00 | – | – | –

Now from value to molecule, other results behind:

pIC50 [1] | pIC50 [2] | Ratio IC50 (Homo sapiens) | Compound | also measured
< 7.00 | – | – | C[C@H]1O[C@]2(OCc3ccc(Cc4ccc(-c5ccccc5)s4)cc32)[C@H](O)[C@@H](O)[C@@H]1O | –
< 7.00 | – | – | C[C@H]1O[C@]2(OCc3ccc(Cc4ccc(Cl)s4)cc32)[C@H](O)[C@@H](O)[C@@H]1O | –
< 7.00 | – | – | CCc1ccc(Cc2ccc3c(c2)[C@]2(OC3)O[C@H](C)[C@@H](O)[C@H](O)[C@H]2O)s1 | –
8.07 | 6.40 | 46 | Cc1ccc(Cc2cc3c(cc2Cl)CO[C@]32O[C@H](C)[C@@H](O)[C@H](O)[C@H]2O)s1 | –
< 7.00 | – | – | Cc1ccc(Cc2ccc3c(c2)[C@]2(OC3)O[C@H](C)[C@@H](O)[C@H](O)[C@H]2O)cc1 | –
7.80 | 6.30 | 30 | C[C@H]1O[C@]2(OCc3cc(Cl)c(Cc4ccc(Cl)s4)cc32)[C@H](O)[C@@H](O)[C@@H]1O | –
< 7.00 | – | – | CCCc1ccc(Cc2ccc3c(c2)[C@]2(OC3)O[C@H](C)[C@@H](O)[C@H](O)[C@H]2O)s1 | –
< 7.00 | – | – | C[C@H]1O[C@]2(OCc3ccc(Cc4cc5ccccc5s4)cc32)[C@H](O)[C@@H](O)[C@@H]1O | –
< 7.00 | – | – | C[C@H]1O[C@]2(OCc3ccc(Cc4ccc(-c5ccccn5)s4)cc32)[C@H](O)[C@@H](O)[C@@H]1O | –
< 7.00 | – | – | C[C@H]1O[C@]2(OCc3ccc(Cc4ccc(-c5ccc(F)cc5)s4)cc32)[C@H](O)[C@@H](O)[C@@H]1O | –
< 7.00 | – | – | CC(C)c1ccc(Cc2ccc3c(c2)[C@]2(OC3)O[C@H](C)[C@@H](O)[C@H](O)[C@H]2O)cc1 | –
< 7.00 | – | – | Cc1ccc(Cc2ccc3c(c2)[C@]2(OC3)O[C@H](C)[C@@H](O)[C@H](O)[C@H]2O)s1 | –
